Laboratory results published in ChEMBL document CHEMBL1146037, “Design and discovery of a novel dipeptidyl-peptidase IV (CD26)-based prodrug approach” (J Med Chem, 2006).
Activity calls are given as the source filed them. The calls are words filed in the database; no cut-off is given here.

tested on: MT4; assay: Antiviral activity against HIV2 assessed as inhibition of HIV2-induced cytopathicity in MT4 cells; type: functional, cell-based; settings: not given
In short: (§1)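 CEM and MT-4 cell cultures infected with HIV-1 or HIV-2, with compounds diluted into culture medium from DMSO stocks. Antiviral activity is read at day 4 post-infection and reported as EC50.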

With Cc1cn(C2OC(CO[Si](C)(C)C(C)(C)C)C3(OS(=O)(=O)C=C3N)C2O[Si](C)(C)C(C)(C)C)c(=O)n(CCCNC(=O)[C@H]2CCCN2C(=O)[C@@H](N)C(C)C)c1=O (some centres not stated) as the compound, how does the Activity read?
Its Activity is “inactive”.

Which Activity does the source give for Cc1cn(C2OC(CO[Si](C)(C)C(C)(C)C)C3(OS(=O)(=O)C=C3N)C2O[Si](C)(C)C(C)(C)C)c(=O)n(CCCNC(=O)[C@@H]2CCCN2C(=O)[C@@H](N)Cc2ccc(O)cc2)c1=O (some centres not stated) here?
The Activity was “inactive”.

For Cc1cn(C2OC(CO[Si](C)(C)C(C)(C)C)C3(OS(=O)(=O)C=C3N)C2O[Si](C)(C)C(C)(C)C)c(=O)n(CCCNC(=O)[C@@H]2CCCN2C(=O)[C@@H](N)CC(=O)O)c1=O (some centres not stated), which Activity is on record?
The Activity was “inactive”.

organism: Bos taurus; assay: Inhibition of bovine serum-catalyzed prodrug Val-Pro-NAP-TSAO-T conversion to parent drug NAP-TSAO-T; type: organism-based; settings: cattle

CC[C@H](C)[C@H](N)C(=O)N1CCCC1 was tested. Which Inhibition did it give?
Its Inhibition is greater than 80%.

For CC[C@H](C)[C@H](N)C(=O)N1CCC[C@H]1C(=O)N[C@H](C(=O)O)[C@@H](C)CC [DIPROTIN A], which Inhibition is on record?
Its Inhibition is greater than 80%.

biological target: T1, Dipeptidyl peptidase 4 (Homo sapiens, UniProt P27487); assay: Conversion of prodrug to parent drug NAP-TSAO-T catalyzed by CD26 after 24 hrs; type: ADME; set-up: concentration or dose not given beside the values; settings: not given
T1 sequence (P27487 whole entry): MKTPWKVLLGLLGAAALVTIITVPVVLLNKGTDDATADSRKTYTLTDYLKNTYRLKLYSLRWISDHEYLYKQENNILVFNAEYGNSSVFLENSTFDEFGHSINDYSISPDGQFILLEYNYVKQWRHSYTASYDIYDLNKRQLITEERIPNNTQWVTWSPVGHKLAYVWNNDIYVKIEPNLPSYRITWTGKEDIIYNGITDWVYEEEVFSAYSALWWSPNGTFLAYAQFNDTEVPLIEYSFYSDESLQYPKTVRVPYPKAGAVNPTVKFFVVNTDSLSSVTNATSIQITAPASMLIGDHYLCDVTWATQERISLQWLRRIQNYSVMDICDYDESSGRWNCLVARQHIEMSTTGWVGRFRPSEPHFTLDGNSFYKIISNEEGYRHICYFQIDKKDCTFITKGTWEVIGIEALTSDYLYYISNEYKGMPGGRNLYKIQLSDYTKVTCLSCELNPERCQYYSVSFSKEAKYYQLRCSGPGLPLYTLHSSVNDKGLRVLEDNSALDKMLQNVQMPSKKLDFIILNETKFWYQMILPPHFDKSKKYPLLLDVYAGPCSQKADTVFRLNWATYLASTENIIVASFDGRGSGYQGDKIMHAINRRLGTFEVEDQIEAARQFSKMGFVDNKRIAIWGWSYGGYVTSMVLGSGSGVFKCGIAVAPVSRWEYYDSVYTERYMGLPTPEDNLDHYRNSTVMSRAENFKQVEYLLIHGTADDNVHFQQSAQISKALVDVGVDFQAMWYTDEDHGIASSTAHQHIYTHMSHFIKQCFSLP

For Cc1cn(C2OC(CO[Si](C)(C)C(C)(C)C)C3(OS(=O)(=O)C=C3N)C2O[Si](C)(C)C(C)(C)C)c(=O)n(CCCNC(=O)[C@@H]2CCCN2C(=O)[C@@H](NC(=O)OCc2ccccc2)C(C)C)c1=O (some centres not stated), which Activity is on record?
Its Activity is 0%.

How did the Activity turn out when Cc1cn(C2OC(CO[Si](C)(C)C(C)(C)C)C3(OS(=O)(=O)C=C3N)C2O[Si](C)(C)C(C)(C)C)c(=O)n(CCCNC(=O)[C@H]2CCCN2C(=O)[C@@H](N)C(C)C)c1=O (some centres not stated) was run?
Its Activity is 4.2%.

Cc1cn(C2OC(CO[Si](C)(C)C(C)(C)C)C3(OS(=O)(=O)C=C3N)C2O[Si](C)(C)C(C)(C)C)c(=O)n(CCCNC(=O)[C@@H]2CCCN2C(=O)[C@@H](N)Cc2ccc(O)cc2)c1=O (some centres not stated) was tested. Which Activity did it give?
The Activity was 79%.

Cc1cn(C2OC(CO[Si](C)(C)C(C)(C)C)C3(OS(=O)(=O)C=C3N)C2O[Si](C)(C)C(C)(C)C)c(=O)n(CCCNC(=O)[C@@H]2CCCN2C(=O)[C@@H](N)CC(=O)O)c1=O (some centres not stated) was tested. Which Activity did it give?
The Activity was 30%.

tested on: MT4; assay: Antiviral activity against HIV1 assessed as inhibition of HIV1-induced cytopathicity in MT4 cells; type: functional, cell-based; settings: Homo sapiens; in short: as §1

Cc1cn(C2OC(CO[Si](C)(C)C(C)(C)C)C3(OS(=O)(=O)C=C3N)C2O[Si](C)(C)C(C)(C)C)c(=O)n(CCCNC(=O)[C@H]2CCCN2C(=O)[C@@H](N)C(C)C)c1=O (some centres not stated) was tested. Which EC50 did it give?
The EC50 was 0.49 µM.

Which EC50 does the source give for Cc1cn(C2OC(CO[Si](C)(C)C(C)(C)C)C3(OS(=O)(=O)C=C3N)C2O[Si](C)(C)C(C)(C)C)c(=O)n(CCCNC(=O)[C@@H]2CCCN2C(=O)[C@@H](N)Cc2ccc(O)cc2)c1=O (some centres not stated) here?
The EC50 was 0.14 µM.

With Cc1cn(C2OC(CO[Si](C)(C)C(C)(C)C)C3(OS(=O)(=O)C=C3N)C2O[Si](C)(C)C(C)(C)C)c(=O)n(CCCNC(=O)[C@@H]2CCCN2C(=O)[C@@H](N)CC(=O)O)c1=O (some centres not stated) as the compound, how does the EC50 read?
The EC50 was 1.2 µM.

biological target: T1, Dipeptidyl peptidase 4; assay: Inhibition of CD26-catalyzed GlyPro-pNA hydrolysis; settings: not given

With Cc1cn(C2OC(CO[Si](C)(C)C(C)(C)C)C3(OS(=O)(=O)C=C3N)C2O[Si](C)(C)C(C)(C)C)c(=O)n(CCCNC(=O)[C@@H]2CCCN2C(=O)[C@@H](NC(=O)OCc2ccccc2)C(C)C)c1=O (some centres not stated) as the compound, how does the Activity read?
The Activity was “Not Active”.

biological target: T1, Dipeptidyl peptidase 4; assay: Conversion of prodrug to parent drug NAP-TSAO-T catalyzed by CD26 after 1 hr; type: ADME; set-up: concentration or dose not given beside the values; settings: not given

For Cc1cn(C2OC(CO[Si](C)(C)C(C)(C)C)C3(OS(=O)(=O)C=C3N)C2O[Si](C)(C)C(C)(C)C)c(=O)n(CCCNC(=O)[C@@H]2CCCN2C(=O)[C@@H](NC(=O)OCc2ccccc2)C(C)C)c1=O (some centres not stated), which Activity is on record?
Its Activity is 0%.

How did the Activity turn out when Cc1cn(C2OC(CO[Si](C)(C)C(C)(C)C)C3(OS(=O)(=O)C=C3N)C2O[Si](C)(C)C(C)(C)C)c(=O)n(CCCNC(=O)[C@H]2CCCN2C(=O)[C@@H](N)C(C)C)c1=O (some centres not stated) was run?
The Activity was 0%.

How did the Activity turn out when Cc1cn(C2OC(CO[Si](C)(C)C(C)(C)C)C3(OS(=O)(=O)C=C3N)C2O[Si](C)(C)C(C)(C)C)c(=O)n(CCCNC(=O)[C@@H]2CCCN2C(=O)[C@@H](N)Cc2ccc(O)cc2)c1=O (some centres not stated) was run?
The Activity was 43%.

biological target: T1, Dipeptidyl peptidase 4; assay: Conversion of prodrug to parent drug NAP-TSAO-T catalyzed by CD26 after 4 hrs; type: ADME; set-up: concentration or dose not given beside the values; settings: not given

For Cc1cn(C2OC(CO[Si](C)(C)C(C)(C)C)C3(OS(=O)(=O)C=C3N)C2O[Si](C)(C)C(C)(C)C)c(=O)n(CCCNC(=O)[C@@H]2CCCN2C(=O)[C@@H](NC(=O)OCc2ccccc2)C(C)C)c1=O (some centres not stated), which Activity is on record?
Its Activity is 0%.

For Cc1cn(C2OC(CO[Si](C)(C)C(C)(C)C)C3(OS(=O)(=O)C=C3N)C2O[Si](C)(C)C(C)(C)C)c(=O)n(CCCNC(=O)[C@H]2CCCN2C(=O)[C@@H](N)C(C)C)c1=O (some centres not stated), which Activity is on record?
Its Activity is 2.2%.

With Cc1cn(C2OC(CO[Si](C)(C)C(C)(C)C)C3(OS(=O)(=O)C=C3N)C2O[Si](C)(C)C(C)(C)C)c(=O)n(CCCNC(=O)[C@@H]2CCCN2C(=O)[C@@H](N)Cc2ccc(O)cc2)c1=O (some centres not stated) as the compound, how does the Activity read?
The Activity was 66%.

With Cc1cn(C2OC(CO[Si](C)(C)C(C)(C)C)C3(OS(=O)(=O)C=C3N)C2O[Si](C)(C)C(C)(C)C)c(=O)n(CCCNC(=O)[C@@H]2CCCN2C(=O)[C@@H](N)CC(=O)O)c1=O (some centres not stated) as the compound, how does the Activity read?
The Activity was 7.9%.

tested on: CCRF-CEM; assay: Antiproliferative activity against human CEM cell line; type: functional; settings: not given
In short: (§2)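 Cytostatic assay: compounds made up as DMSO stocks and diluted in culture medium. CC50 is the concentration that inhibits MT-4 or CEM cell proliferation by 50%.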

Cc1cn(C2OC(CO[Si](C)(C)C(C)(C)C)C3(OS(=O)(=O)C=C3N)C2O[Si](C)(C)C(C)(C)C)c(=O)n(CCCNC(=O)[C@H]2CCCN2C(=O)[C@@H](N)C(C)C)c1=O (some centres not stated) was tested. Which CC50 did it give?
Its CC50 is 11 µM.

How did the CC50 turn out when Cc1cn(C2OC(CO[Si](C)(C)C(C)(C)C)C3(OS(=O)(=O)C=C3N)C2O[Si](C)(C)C(C)(C)C)c(=O)n(CCCNC(=O)[C@@H]2CCCN2C(=O)[C@@H](N)Cc2ccc(O)cc2)c1=O (some centres not stated) was run?
Its CC50 is 10 µM.

With Cc1cn(C2OC(CO[Si](C)(C)C(C)(C)C)C3(OS(=O)(=O)C=C3N)C2O[Si](C)(C)C(C)(C)C)c(=O)n(CCCNC(=O)[C@@H]2CCCN2C(=O)[C@@H](N)CC(=O)O)c1=O (some centres not stated) as the compound, how does the CC50 read?
Its CC50 is no less than 125 µM.

tested on: CCRF-CEM; assay: Antiviral activity against HIV1 assessed as inhibition of HIV1-induced cytopathicity in CEM cells; type: functional, cell-based; settings: Homo sapiens; in short: as §1

With Cc1cn(C2OC(CO[Si](C)(C)C(C)(C)C)C3(OS(=O)(=O)C=C3N)C2O[Si](C)(C)C(C)(C)C)c(=O)n(CCCNC(=O)[C@H]2CCCN2C(=O)[C@@H](N)C(C)C)c1=O (some centres not stated) as the compound, how does the EC50 read?
The EC50 was 0.09 µM.

How did the EC50 turn out when Cc1cn(C2OC(CO[Si](C)(C)C(C)(C)C)C3(OS(=O)(=O)C=C3N)C2O[Si](C)(C)C(C)(C)C)c(=O)n(CCCNC(=O)[C@@H]2CCCN2C(=O)[C@@H](N)Cc2ccc(O)cc2)c1=O (some centres not stated) was run?
The EC50 was 0.15 µM.

Cc1cn(C2OC(CO[Si](C)(C)C(C)(C)C)C3(OS(=O)(=O)C=C3N)C2O[Si](C)(C)C(C)(C)C)c(=O)n(CCCNC(=O)[C@@H]2CCCN2C(=O)[C@@H](N)CC(=O)O)c1=O (some centres not stated) was tested. Which EC50 did it give?
The EC50 was 1.1 µM.

biological target: Human immunodeficiency virus type 1 reverse transcriptase (Human immunodeficiency virus 1, UniProt Q72547); assay: Inhibition of recombinant HIV1 reverse transcriptase; settings: not given

With Cc1cn(C2OC(CO[Si](C)(C)C(C)(C)C)C3(OS(=O)(=O)C=C3N)C2O[Si](C)(C)C(C)(C)C)c(=O)n(CCCNC(=O)[C@H]2CCCN2C(=O)[C@@H](N)C(C)C)c1=O (some centres not stated) as the compound, how does the IC50 read?
The IC50 was 22 µM.

Cc1cn(C2OC(CO[Si](C)(C)C(C)(C)C)C3(OS(=O)(=O)C=C3N)C2O[Si](C)(C)C(C)(C)C)c(=O)n(CCCNC(=O)[C@@H]2CCCN2C(=O)[C@@H](N)Cc2ccc(O)cc2)c1=O (some centres not stated) was tested. Which IC50 did it give?
Its IC50 is 8.1 µM.

Cc1cn(C2OC(CO[Si](C)(C)C(C)(C)C)C3(OS(=O)(=O)C=C3N)C2O[Si](C)(C)C(C)(C)C)c(=O)n(CCCNC(=O)[C@@H]2CCCN2C(=O)[C@@H](N)CC(=O)O)c1=O (some centres not stated) was tested. Which IC50 did it give?
Its IC50 is 7.2 µM.

tested on: MT4; assay: Antiproliferative activity against human MT4 cell line; type: functional; settings: not given; in short: as §2

With Cc1cn(C2OC(CO[Si](C)(C)C(C)(C)C)C3(OS(=O)(=O)C=C3N)C2O[Si](C)(C)C(C)(C)C)c(=O)n(CCCNC(=O)[C@H]2CCCN2C(=O)[C@@H](N)C(C)C)c1=O (some centres not stated) as the compound, how does the CC50 read?
The CC50 was 22 µM.

How did the CC50 turn out when Cc1cn(C2OC(CO[Si](C)(C)C(C)(C)C)C3(OS(=O)(=O)C=C3N)C2O[Si](C)(C)C(C)(C)C)c(=O)n(CCCNC(=O)[C@@H]2CCCN2C(=O)[C@@H](N)Cc2ccc(O)cc2)c1=O (some centres not stated) was run?
The CC50 was 11 µM.

Cc1cn(C2OC(CO[Si](C)(C)C(C)(C)C)C3(OS(=O)(=O)C=C3N)C2O[Si](C)(C)C(C)(C)C)c(=O)n(CCCNC(=O)[C@@H]2CCCN2C(=O)[C@@H](N)CC(=O)O)c1=O (some centres not stated) was tested. Which CC50 did it give?
The CC50 was 69 µM.

tested on: CCRF-CEM; assay: Antiviral activity against HIV2 assessed as inhibition of HIV2-induced cytopathicity in CEM cells; type: functional, cell-based; settings: not given; in short: as §1

With Cc1cn(C2OC(CO[Si](C)(C)C(C)(C)C)C3(OS(=O)(=O)C=C3N)C2O[Si](C)(C)C(C)(C)C)c(=O)n(CCCNC(=O)[C@H]2CCCN2C(=O)[C@@H](N)C(C)C)c1=O (some centres not stated) as the compound, how does the Activity read?
Its Activity is “inactive”.

How did the Activity turn out when Cc1cn(C2OC(CO[Si](C)(C)C(C)(C)C)C3(OS(=O)(=O)C=C3N)C2O[Si](C)(C)C(C)(C)C)c(=O)n(CCCNC(=O)[C@@H]2CCCN2C(=O)[C@@H](N)Cc2ccc(O)cc2)c1=O (some centres not stated) was run?
The Activity was “inactive”.

For Cc1cn(C2OC(CO[Si](C)(C)C(C)(C)C)C3(OS(=O)(=O)C=C3N)C2O[Si](C)(C)C(C)(C)C)c(=O)n(CCCNC(=O)[C@@H]2CCCN2C(=O)[C@@H](N)CC(=O)O)c1=O (some centres not stated), which Activity is on record?
The Activity was “inactive”.

organism: Homo sapiens; assay: Inhibition of human serum-catalyzed prodrug Val-Pro-NAP-TSAO-T conversion to parent drug NAP-TSAO-T; type: organism-based; settings: not given

With CC[C@H](C)[C@H](N)C(=O)N1CCCC1 as the compound, how does the Inhibition read?
Its Inhibition is greater than 80%.

CC[C@H](C)[C@H](N)C(=O)N1CCC[C@H]1C(=O)N[C@H](C(=O)O)[C@@H](C)CC [DIPROTIN A] was tested. Which Inhibition did it give?
The Inhibition was greater than 80%.
